# Assay results pooled from the literature.
# Protocols differ between the studies behind these lines.
# CDK7 with cyclin H: Cyclin-dependent kinase 7, with cyclin H (CDK7, Homo sapiens, UniProt P50613)
# F2: Prothrombin (F2, Homo sapiens, UniProt P00734)
# PDE4D: 3',5'-cyclic-AMP phosphodiesterase 4D (PDE4D, Homo sapiens, UniProt Q08499)
# SYK: Tyrosine-protein kinase SYK (SYK, Homo sapiens, UniProt P43405)
# HMGCR: 3-hydroxy-3-methylglutaryl-coenzyme A reductase (HMGCR, Homo sapiens, UniProt P04035)
Compound,target,assay,conditions,inhibition [%]
C=C[C@H]1C[N@@]2CC[C@H]1C[C@@H]2[C@@H](O)c1ccnc2ccccc12,CDK7 with cyclin H,"enzyme activity, inhibitor, ADP detection",10 µM,12.9
O=C(Nc1ccc2c(c1)B(O)OC2)c1cccc(OCc2ccc(Cl)cc2)c1,F2,"enzyme activity, inhibitor",50 µM,13.7
COc1ccc(-c2coc3cc(O)ccc3c2=O)cc1,PDE4D,"enzyme activity, inhibitor, radiometric",50 µM,5.54
COc1cc2c(cc1OC)[C@@]13CCN4CC5=CCO[C@H]6CC(=O)N2[C@H]1[C@H]6[C@H]5C[C@H]43,CDK7 with cyclin H,"enzyme activity, inhibitor, ADP detection",10 µM,28.4
CC(C)N1CCC[C@H]1CNC(=O)c1cn(C2CCCC2)c(=O)c2c1c1ccccc1n2C,"Prostaglandin E2 receptor EP4 subtype (PTGER4, Homo sapiens, UniProt P35408)","ligand displacement, radioligand",10 µM,30
C=CCc1ccc(O)c(-c2ccc(O)c(CC=C)c2)c1,PDE4D,"enzyme activity, inhibitor, radiometric",50 µM,25.6
COc1cc(Nc2ncc(F)c(Nc3ccc4c(n3)NC(=O)C(C)(C)O4)n2)cc(OC)c1OC,"Mitogen-activated protein kinase 7 (MAPK7, Homo sapiens, UniProt Q13164)","binding, competition with immobilised ligand",10 µM,19
COc1c(-c2ccc3c(c2)OCO3)oc2c(ccc3occc32)c1=O,CDK7 with cyclin H,"enzyme activity, inhibitor, ADP detection",10 µM,30.4
N=C(N)Nc1ccc(C(=O)Nc2ccc3c(c2)B(O)OC3)cc1,F2,"enzyme activity, inhibitor",50 µM,10.7
O=C(/C=C/c1ccc(O)cc1)c1ccc(O)cc1O,PDE4D,"enzyme activity, inhibitor, radiometric",5 µM,-6.18
C[C@H](C(=O)N[C@H]1COc2ccccc2[C@@H]1S(C)(=O)=O)c1ccc(F)cc1,"Protein phosphatase 3 catalytic subunit alpha (PPP3CA, Homo sapiens, UniProt Q08209)","enzyme activity, inhibitor",10 µM,8
C#Cc1n[nH]c2c(-c3cn(C(C)c4ccccn4)c(=O)[nH]c3=O)cc(F)cc12 (stereo not drawn),SYK,"enzyme activity, inhibitor",1 µM,-7.5
O=c1c(O)c(-c2ccc(O)c(O)c2)oc2cc(O)cc(O)c12,PDE4D,"enzyme activity, inhibitor, radiometric",5 µM,75.2
Cn1cc(-c2cc(F)cc(N3CCn4c(cc5c4CCCC5)C3=O)c2CO)cc(Nc2ccc(N3CCN(C4COC4)CC3)cn2)c1=O,"Protein kinase C gamma type (PRKCG, Homo sapiens, UniProt P05129)","enzyme activity, inhibitor",0.1 µM,12
CN1CCc2cc3c(cc2[C@H]1[C@@H]1OC(=O)c2c1ccc1c2OCO1)OCO3,CDK7 with cyclin H,"enzyme activity, inhibitor, ADP detection",10 µM,22
C#Cc1n[nH]c2c(-c3cn([C@@H](C)c4ccccc4)c(=O)[nH]c3=O)cc(F)cc12,SYK,"enzyme activity, inhibitor",0.1 µM,1.6
O=C1C[C@@H](c2ccc(O[C@@H]3O[C@H](CO)[C@@H](O)[C@H](O)[C@H]3O)cc2)Oc2cc(O)ccc21,PDE4D,"enzyme activity, inhibitor, radiometric",50 µM,14
COc1cc(CNC(=O)CCCC/C=C/C(C)C)ccc1O,CDK7 with cyclin H,"enzyme activity, inhibitor, ADP detection",10 µM,31.4
Cc1cc(O)c2c(c1)C(=O)c1cc(O)cc(O)c1C2=O,PDE4D,"enzyme activity, inhibitor, radiometric",50 µM,45.4
COCc1c(-c2cc3cc(C)cc(OC)c3s2)c2c(N)ncnn2c1CN1CCNC(=O)C1,HMGCR,"enzyme activity, inhibitor",10 µM,1
CC(C)(C)[C@]1(O)CC2OC(=O)CC23C(=O)OC2OC(=O)[C@H](O)C231 (stereo partly drawn),CDK7 with cyclin H,"enzyme activity, inhibitor, ADP detection",10 µM,2.1
c1ccc(C(NCCNC(c2ccccc2)c2ccccc2)c2ccccc2)cc1,HMGCR,"enzyme activity, inhibitor",10 µM,-2
C[C@@H]1CC[C@@]2(NC1)O[C@H]1C[C@H]3[C@@H]4CC=C5C[C@@H](O)CC[C@]5(C)[C@H]4CC[C@]3(C)[C@H]1[C@@H]2C,CDK7 with cyclin H,"enzyme activity, inhibitor, ADP detection",10 µM,22.4
O=C(O)CC(O)(CC(=O)O)C(=O)O,PDE4D,"enzyme activity, inhibitor, radiometric",50 µM,99.2
O=C(Nc1cccnn1)N1CCN([C@@H]2CCOc3cc(C(F)(F)F)ccc32)CC1,"Bombesin receptor subtype-3 (BRS3, Homo sapiens, UniProt P32247)",cell-free assay,20 µM,37
CC(C)=CCc1cc(-c2coc3cc(O)cc(O)c3c2=O)cc(O)c1O,PDE4D,"enzyme activity, inhibitor, radiometric",5 µM,84.6
COc1cc2c3c(c1OC)-c1cc4c(cc1CC3N(C)CC2)OCO4 (racemic),"5-hydroxytryptamine receptor 1B (HTR1B, Homo sapiens, UniProt P28222)","ligand displacement, radioligand",10 µM,100
